Source: PubChem (SRMLSC)
Shown is part of a subset that was picked to be rich in hits.
Lung fibro prol: blocks proliferation of human lung fibroblasts. viability, % at 10 µM. hit rate 1.1% among 85,000. LL 47 human lung fibroblast viability, ATP luminescence; stronger effect = lower value;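 active = viability at or below 50% in the single dose screen; inactive = viability above 50%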;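 note: compound exposure lasted 72 h before the ATP readout; 100% = median luminescence of untreated cell-only wells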
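Benchmarks: Cell-only wells, no compound | Test system: LL 47 human lung fibroblasts, passage 12 or lower | Input: 1,150 cells/well | Measured by: CellTiter-Glo luminescence measuring cellular ATP | Medium: IMEM, 15% FBS supplement | Schedule: Overnight attachment after seeding, then 72 h compound exposure at 37 °C | Doses: Compound addition at 0.1% DMSO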
HUVEC prolif 384: inhibitors of human endothelial cell proliferation; HUVEC proliferation, CellTiter-Glo luminescence, 72 h; stronger effect = lower value; AID 648; viability, % at 10 µM (by protocol); hit rate 1.1% among 86,000;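 active = viability at or below 30%; inactive = viability above 30%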;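 note: 100% = median luminescence of DMSO-only cell control wells on each plate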
bCat KO growth: beta-catenin-lacking colon tumor cell growth suppression; hit rate 1.5% among 140,000; HCT116 beta-catenin knockout viability, CellTiter-Glo, 60 h; stronger effect = lower value; viability, % at 10 µM;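 active = viability at or under a set limit, the compound median less 4 SD, cut at about 6% in these data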;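 note: 0% = Hyamine 1622 control at 20 µM and 100% = untreated cell control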
PTEN del growth: growth suppressors of cells with PTEN tumor suppressor deletion | HCT116 PTEN-null viability, CellTiter-Glo, 60 h; stronger effect = lower value | viability, % at 10 µM | hit rate 1.2% among 140,000;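 active = viability at or below a set limit, 4 SD under the median of all tested compounds, cut at about 3.7% in these data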;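 note: PTEN knockout HCT116 line with beta catenin targeted HCT116 as companion control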
H69AR growth 86K: blocks growth of human H69AR lung tumor cells; AID 598; hit rate 6% among 85,000; viability, % at 10 µM; H69AR lung tumor viability, ATP luminescence, 72 h; stronger effect = lower value;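 active = viability at or below 40%; inactive = viability above 40%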;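 note: multidrug resistant small cell line overexpressing MRP-1 efflux transporter; 100% = mean luminescence of untreated control wells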
The depositor's hits bear a star; . = no result given.

SMILES	Lung fibro prol	HUVEC prolif 384	bCat KO growth	PTEN del growth	H69AR growth 86K
CCOc1ccc(CN2CCN(CC(O)Cn3c4ccccc4c4ccccc43)CC2)cc1 (configuration not stated)	.	.	1.5*	1.6*	.
O=C(Nc1cccnc1)c1ccc(Oc2ccccc2)cc1	11.0*	97.7	83.2	90.8	95.3
O=C1NC(=O)C2(COC(c3ccccc3Cl)OC2)S1 (configuration not stated)	.	.	86.7	98.6	.
CC(C)(C)NC(=O)c1cccc(NC(=O)c2ccc(NC(=O)c3ccco3)cc2)c1	93.9	81.7	68.4	57.0	32.7*
Cc1ccccc1NC(=O)Cn1nc(C(F)(F)F)cc1C1CC1	.	.	91.3	90.0	.
CN(/N=C/c1cc([N+](=O)[O-])ccc1O)c1ccccc1	.	.	98.3	92.9	.
C/C(=N\NC(=O)c1cc(-c2cccc([N+](=O)[O-])c2)n[nH]1)c1ccccc1O	.	.	9.3	2.9*	.
COc1ccc(O)c(-c2cc(C(F)(F)C(F)F)nc(-c3ccccc3)n2)c1	94.4	80.1	92.7	74.5	33.6*
COC(=O)c1ccc(/C=C/C(=O)c2cccc(OC)c2)cc1	.	.	2.1*	1.9*	.
Cc1cc(C(=O)CSc2nnc(-c3ccc(F)cc3)o2)c(C)n1CC1COc2ccccc2O1 (configuration not stated)	81.2	51.6	70.3	71.3	33.5*
C1CCN(c2nc(N3CCCCC3)nc(N3CCNCC3)n2)CC1	85.2	86.5	36.7	46.1	0.4*
CC1CCN(C(=O)c2cc3ccccc3c(=O)o2)CC1	.	.	104.0	96.0	.
CCc1cccc2c(C(=O)Cn3nnc(-c4ccc(OC)c(OC)c4)n3)c[nH]c12	92.6	80.4	95.3	85.7	39.3*
CCOC(=O)c1c(-n2cccc2)sc2c1CCCC2=O	.	.	94.3	87.1	.
CCc1cc(=O)oc2cc3occ(-c4ccc(OC)c(F)c4)c3cc12	.	.	4.2*	2.7*	.
CC(C)(C)C(=O)/C=c1\[nH]c(=O)/c(=C\c2ccc(F)cc2)s1	74.8	65.8	38.9	37.7	17.7*
O=C(NCC1CCCO1)/C(=C\c1ccc(Cl)cc1)NC(=O)c1ccccc1 (configuration not stated)	.	.	94.0	97.7	.
c1ccc2nc3c(nc2c1)c1ccccc1n3CCN1CCOCC1	84.1	92.2	47.0	48.6	83.4
COCCCNc1ncnc2sc3c(c12)CCC(C)C3 (configuration not stated)	89.4	89.4	85.9	89.5	39.0*
COc1ccccc1N1CCN(C(=O)c2c(-c3ccccc3Cl)noc2C)CC1	95.2	81.7	63.7	49.8	19.4*
Oc1c(C=Nc2cccc3cccnc23)sc2ccccc12	42.2*	4.2*	3.0*	3.8*	17.1*
N#Cc1c(N2CCN(C(=O)c3ccccc3)CC2)nc(-c2ccccc2)c2c1CCCC2	91.3	69.0	77.0	73.6	14.5*
Cc1c(N=C2SCC(=O)N2/N=C/c2ccccc2)c(=O)n(-c2ccccc2)n1C	.	.	86.2	92.0	.
Cc1onc(-c2c(F)cccc2Cl)c1C(=O)N1CCCc2ccccc21	85.1	62.9	53.0	37.0	18.7*
CCn1ncc(/C=N\NC(=O)Cc2ccc([N+](=O)[O-])cc2)c1C	.	.	87.8	99.4	.
SMILES	Lung fibro prol	HUVEC prolif 384	bCat KO growth	PTEN del growth	H69AR growth 86K
Cc1ccc(-c2cn3cccnc3n2)cc1NC(=O)c1cccs1	.	.	97.0	96.8	.
Clc1ccc(C2CC(c3ccccc3)Nc3ncnn32)cc1 (configuration not stated)	82.8	86.1	79.5	76.5	28.3*
COc1cc(C(=O)NC(=S)Nc2ccc(N3CCCC3)cc2)cc(OC)c1OC	.	.	75.3	72.2	.
CN(C)CC(C)(C)CNS(=O)(=O)c1ccc(Cl)c(Cl)c1	.	.	87.0	90.0	.
CCOc1cc(-c2c(C#N)c(N)nc3c2CCCC3)ccc1O	103.7	102.1	90.7	101.5	70.0
Cc1ccccc1C(=O)NNC(=O)CCC(=O)Nc1cccc(Cl)c1C	.	.	92.7	95.8	.
COc1ccc(-n2c(COc3ccc(Cl)cc3)nnc2SCc2ccc(C#N)cc2)cc1	91.1	89.9	71.4	59.0	31.8*
O=C(NC(=S)Nc1ccc(S(=O)(=O)NC2CCCCC2)cc1)c1cccs1	.	.	86.9	78.6	.
CC(Cc1ccc(O)c(O)c1)C(C)Cc1ccc(O)c(O)c1 (configuration not stated)	92.6	70.4	.	.	32.7*
O=[N+]([O-])c1ccc(C2Oc3ccccc3C3CC(c4ccccc4)=NN32)s1 (configuration not stated)	.	.	3.3*	2.1*	.
CCO/N=C(\C)c1c(O)c2ccccc2n(C)c1=O	.	.	93.2	102.0	.
CCOC(=O)COc1ccccc1/C=N/O	.	.	94.7	93.3	.
CCOc1ccc(NCc2nnc(SCC(=O)Nc3cc(C)on3)n2-c2ccc(OC)cc2)cc1	98.7	85.7	41.9	39.4	75.7
O=C(O)Cc1ccc(O)c(F)c1	99.2	101.0	105.0	96.8	95.5
CCOc1ccc(-c2nc(=S)[nH][nH]2)cc1	101.7	91.7	106.7	97.2	39.8*
CCN(CC)S(=O)(=O)c1ccc(NC(=O)Nc2cccc(C(F)(F)F)c2)cc1	.	.	1.4*	1.8*	.
CSCC[C@H](NC(=O)c1ccc(Cl)c(S(=O)(=O)N2CCCC2)c1)c1nc2ccccc2[nH]1	105.0	98.5	82.2	78.7	74.9
COCCn1c(N)c(C(=O)Nc2sc3c(c2C(=O)OC)CCCC3)c2nc3ccccc3nc21	86.1	80.7	4.0*	4.4	42.8
CCOc1ccccc1/C=N/Nc1ccccc1[N+](=O)[O-]	.	.	96.4	92.9	.
COc1ccc(Oc2c(Cl)cnn(-c3ccc(F)cc3)c2=O)cc1	.	.	94.6	92.8	.
N#Cc1ncc(C(F)(F)F)cc1Sc1ccc(N)cc1	93.8	89.1	78.6	89.0	36.1*
O=C(c1c[nH]c(C(=O)C(Cl)(Cl)Cl)c1)c1ccccc1Cl	62.2	80.6	8.6	31.0	23.3*
COc1cc(C(=O)Nc2sc3c(c2C(=O)NCc2ccco2)CCCC3)cc(OC)c1OC	87.1	68.3	78.7	83.1	60.4
O=C1C2C3C=CC(C3)C2C(=O)N1CC1CCCO1 (configuration not stated)	102.8	91.9	127.7	106.8	96.9
Cn1c(=O)[nH]c(=O)c2c1nc(CN1CCN(c3cccc(Cl)c3)CC1)n2Cc1ccccc1Cl	82.5	58.6	36.7	30.9	11.8*
Cc1c(NC(=O)c2cccc(-c3cc4ccccc4oc3=O)c2)cccc1-c1nc2ncccc2o1	.	.	38.8	27.2	.
Cc1ccc2cccc(NC(=S)NC(=O)c3ccn(C)n3)c2n1	88.4	82.5	53.8	58.3	62.8
COc1nc(OC)nc(N2CCC(C(=O)NCC3CCCCC3)CC2)n1	97.5	104.9	79.7	89.5	30.8*
CCC(=O)Nc1cccc(C(=O)c2ccccc2)c1	91.3	94.6	96.0	95.7	98.4
